# Experimental data: ChEMBL document CHEMBL5365428, “Alkyne as a Latent Warhead to Covalently Target SARS-CoV-2 Main Protease” (J Med Chem, 2023)
# Calls of active or inactive are those of the source. No cut-off for these calls is given here. Residues, ends and D or L forms follow the SMILES beside them. *: point of attachment. Cbz = O=C(OCc1ccccc1)*
# Key:
# [1] = target: Cathepsin B (Homo sapiens) (UniProt P07858); experiment: Inhibition of human cathepsin B upto 40 uM preincubated for 20 mins
# How it was run: (§1)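 Z-FR-AMC was added at 10 μM. Fluorescence (ex 355/em 460 nm) was read at room temperature every 5 min for 2 h, and initial velocities came from the linear portion.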
# [2] = target: Procathepsin L (Homo sapiens) (UniProt P07711); experiment: Inhibition of human cathepsin L upto 40 uM preincubated for 20 mins; how it was run: as §1
# Chain of Procathepsin L (Homo sapiens) (P07711 114-333 limits assumed): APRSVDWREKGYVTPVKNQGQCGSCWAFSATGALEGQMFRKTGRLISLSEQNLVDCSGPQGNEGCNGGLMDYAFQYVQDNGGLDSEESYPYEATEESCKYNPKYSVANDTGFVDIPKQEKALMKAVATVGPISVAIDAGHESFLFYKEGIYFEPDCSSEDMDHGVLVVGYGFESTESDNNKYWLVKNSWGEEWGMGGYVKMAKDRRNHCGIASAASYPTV
# SARS-CoV-2 [3] = experiment: Antiviral activity against SARS-CoV-2 infected in HeLa cells expressing ACE2 pre-infected for 1 hr followed by compound addition and measured after 24 hrs; type: functional, organism-based; settings: Severe acute respiratory syndrome coronavirus 2
# SARS-CoV-2 [4] = experiment: Antiviral activity against SARS-CoV-2 infected in HeLa cells expressing ACE2 at 3 uM pre-infected for 1 hr followed by compound addition and measured after 24 hrs by RT-qPCR analysis; type: functional, Severe acute respiratory syndrome coronavirus 2
# [5] = target: T1, Cathepsin K (Homo sapiens) (UniProt P43235); experiment: Inhibition of human cathepsin K upto 40 uM preincubated for 20 mins
# T1 sequence (whole entry): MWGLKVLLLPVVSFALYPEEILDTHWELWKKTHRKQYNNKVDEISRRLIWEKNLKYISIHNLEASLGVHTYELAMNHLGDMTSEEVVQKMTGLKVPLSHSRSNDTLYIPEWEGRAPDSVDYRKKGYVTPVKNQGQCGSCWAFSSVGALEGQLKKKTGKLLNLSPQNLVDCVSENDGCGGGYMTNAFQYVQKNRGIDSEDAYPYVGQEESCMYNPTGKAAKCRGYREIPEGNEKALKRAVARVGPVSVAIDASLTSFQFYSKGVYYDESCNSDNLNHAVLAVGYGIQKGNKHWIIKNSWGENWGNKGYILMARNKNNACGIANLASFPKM
# How it was run: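 Recombinant cathepsin K (0.042 nM) was preincubated with compound for 20 min in 50 mM NaOAc pH 5.5, 5 mM EDTA, 0.005% Triton X-100, 5 mM DTT and 1% DMSO. Z-FR-AMC was added at 5 μM. Fluorescence (ex 355/em 460 nm) was read at room temperature every 5 min for 2 h, and initial velocities came from the linear portion.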
# [6] = target: Replicase polyprotein 1ab (Severe acute respiratory syndrome coronavirus 2) (UniProt P0DTD1); experiment: Binding affinity to SARS-COV2 main protease at 30 uM preincubated with nirmatrelvir followed by compound addition measured over 6 hrs
# How it was run: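 Pulse-chase competition: recombinant Mpro was pretreated with 1.5 μM nirmatrelvir at 30 °C, then given 30 μM Alk-4i probe for various times. Click conjugation to TAMRA-azide was followed by SDS-PAGE and in-gel fluorescence (ex 532, em 600 nm). The nirmatrelvir dissociation half-life was derived from the labeling curve.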
# [7] = target: Replicase polyprotein 1ab (Severe acute respiratory syndrome coronavirus 2) (UniProt P0DTD1); experiment: Binding affinity to recombinant hexa-His tagged SARS-COV2 main protease expressed in Escherichia coli at 300 nM by in-gel fluorescence analysis
# How it was run: (§2)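 E. coli-expressed Mpro was incubated with Alk-4d or Alk-4i at 30 °C for 1 h. Click chemistry followed at room temperature for 1 h in the dark, with final 25 μM TAMRA-azide, 1 mM TCEP, 100 μM THPTA and 1 mM CuSO4. Samples were boiled, run on 4–20% SDS-PAGE, scanned at ex 532/em 600 nm, and silver-stained to check loading.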
# HEK293T = experiment: Binding affinity to proteome in HEK293T cells at 10 uM after 5 hrs; type: cell-based; settings: Homo sapiens
# How it was run: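 Parental HEK293T cells were treated with clickable probe at various concentrations for 5 h. Cells were harvested and lysed in NP40 buffer, and protein was normalised to 1 mg/mL. Lysates were click-conjugated to TAMRA azide, resolved by SDS-PAGE and imaged for in-gel fluorescence.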
# HeLa = experiment: Cytotoxicity against human HeLa cells expressing ACE2 upto 10 uM after 20 hrs by Cell Titer-Glo luminescent cell viability assay; type: toxicity, cell-based
# [8] = target: Replicase polyprotein 1ab (Severe acute respiratory syndrome coronavirus 2) (UniProt P0DTD1); experiment: Binding affinity to recombinant hexa-His tagged SARS-COV2 main protease expressed in Escherichia coli incubated for 1 hr by SDS-PAGE gel electrophoresis method; how it was run: as §2
# [9] = target: Replicase polyprotein 1ab (Severe acute respiratory syndrome coronavirus 2) (UniProt P0DTD1); experiment: Binding affinity to recombinant hexa-His tagged SARS-COV2 main protease expressed in HEK293T cells by in-gel fluorescence analysis; type: cell-based
# How it was run: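 HEK293T cells were transiently transfected with an Mpro plasmid. At 24 h post-transfection, they were treated with probe (from a 1000× DMSO stock) in fresh DMEM/10% FBS. Cells were washed, lysed in NP40 buffer and normalised to 1 mg/mL protein. Lysates were click-conjugated to TAMRA-azide, then analysed by SDS-PAGE and fluorescence imaging.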
# [10] = target: Replicase polyprotein 1ab (Severe acute respiratory syndrome coronavirus 2) (UniProt P0DTD1); experiment: (§3) Binding affinity to recombinant hexa-His tagged SARS-COV2 main protease expressed in Escherichia coli pretreated with nirmatrelvir followed by compound addition by SDS-PAGE gel electrophoresis method
# [11] = target: Replicase polyprotein 1ab (Severe acute respiratory syndrome coronavirus 2) (UniProt P0DTD1); experiment: Binding affinity to recombinant hexa-His tagged SARS-COV2 main protease expressed in Escherichia coli at 10 uM pretreated with (1R,2S,5S)-3-((S)-3,3-dimethyl-2-(2,2,2-trifluoroacetamido)butanoyl)-6,6-dimethyl-N-((S)-5,5,5-trifluoro-1-((S)-2- oxopyrrolidin-3-yl)pent-3-yn-2-yl)-3-azabicyclo[3.1.0]hexane-2-carboxamide
# How it was run: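 Competition labeling: recombinant Mpro (1 μg) was […] competitor and clickable probe at the indicated concentrations, at 30 °C for 1 h. TAMRA-azide click reaction, SDS-PAGE and in-gel fluorescence imaging (ex 532/em 600 nm) followed.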
# [12] = target: Replicase polyprotein 1ab (Severe acute respiratory syndrome coronavirus 2) (UniProt P0DTD1); experiment: as §3, with “(1R,2S,5S)-3-((S)-3,3-dimethyl-2-(2,2,2-trifluoroacetamido)butanoyl)-6,6-dimethyl-N-((S)-1-((S)-2-oxopyrrolidin-3-yl)but-3-yn-2-yl)-3-azabicyclo[3.1.0]hexane-2-carboxamide” for “nirmatrelvir”
# [13] = target: Replicase polyprotein 1ab (Severe acute respiratory syndrome coronavirus 2) (UniProt P0DTD1); experiment: Inhibition of recombinant hexa-His tagged SARS-COV2 main protease expressed in Escherichia coli upto 30 uM using Dabcyl-KTSAVLQISGFRKM-E(Edans)-NH2 as substrate preincubated for 15 mins followed by substrate addition and measured after 1 hr by FRET assay; settings: time 75.0 min
# How it was run: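 Fluorescence (ex 340/em 475 nm) was read every 38 s for 1 h. IC50 came from initial velocities, in duplicate.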
compound,measurement,setting,value
C#C[C@H](C[C@@H]1CCNC1=O)NC(=O)[C@@H]1[C@@H]2[C@H](CN1C(=O)[C@@H](NC(=O)C(F)(F)F)C(C)(C)C)C2(C)C,inhibition,[1],inactive
same,inhibition,[2],inactive
same,Activity,SARS-CoV-2 [3],Dose-Dependent Effect
same,Activity,SARS-CoV-2 [4],100%
same,inhibition,[5],inactive
C#CC[C@H](NC(=O)C(F)(F)F)C(=O)N1C[C@H]2[C@@H]([C@H]1C(=O)N[C@H](C#CC(F)(F)F)C[C@@H]1CCNC1=O)C2(C)C,Activity,[6],Active
same,Activity,[7],Active
same,Activity,HEK293T,Active
CC(C)(C)[C@H](NC(=O)C(F)(F)F)C(=O)N1C[C@H]2[C@@H]([C@H]1C(=O)N[C@H](C#CC(F)(F)F)C[C@@H]1CCNC1=O)C2(C)C,Activity,HeLa,Non-Toxic
same,Activity,SARS-CoV-2 [3],Dose-Dependent Effect
C#CC[C@H](NC(=O)C(F)(F)F)C(=O)N1C[C@H]2[C@@H]([C@H]1C(=O)N[C@H](C#C)C[C@@H]1CCNC1=O)C2(C)C,Activity,[8],Active
same,Activity,[9],Dose-Dependent Effect
same,Activity,[10],inactive
same,Activity,[11],inactive
same,Activity,[12],inactive
CC(C)C[C@H](NC(=O)OCc1ccccc1)C(=O)N[C@H](C#N)CCC(N)=O,inhibition,[13],inactive
CC(C)C[C@H](NC(=O)OCc1ccccc1)C(=O)N[C@H](C=O)CCC(N)=O (Cbz-Leu-Gln-aldehyde),inhibition,[13],inactive
